From PubChem BioAssay
T cell HTS: T cell immune modulation candidate; response (vesicle binding), % at 7 µM; 330,000 tested, 0.068% active; 2C CD8+ T cell-vesicle binding, flow cytometry; stronger effect = lower value;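 active means response, share of CD8 T cells binding vesicles, and their 90th percentile fluorescence all below set limits, cut at about 80% in these data, passing the limit was not always enough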;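 further: values below 100% mean blocked vesicle binding to the CD8+ T cells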
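Material: murine 2C transgenic CD8+ T lymphocytes / Also added: QL9-peptide-loaded Drosophila micro-vesicles bearing Ld, ICAM-1 and B7-1 / Schedule: binding step 1.5 h, 37 °C, antibody labelling 20 min, ice / Signal: flow cytometry, PE anti-B7-1 (FL2) versus Alexa647 anti-CD8 (FL8), PFA-fixed / Evaluation: percent CD8+ FL2 mean versus row control / Benchmarks: naked versus QL9-loaded vesicles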
Pemphigus Ab inh: inhibitors of pemphigus antibody binding to human desmoglein-3; P32926; DSG3-coupled beads, scFv-anti-DSG3-GFP binding, flow cytometry; stronger effect = lower value; binding (percent of control), % at 10 µM; 310,000 tested, 0.48% active;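 active means binding more than 3 SD below its plate's average and above zero; inconclusive means below that plate limit but binding exactly zero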;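 further: hits lower antibody fragment binding to DSG3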
Target sequence (P32926 whole entry, looked up, the tested form may be a part): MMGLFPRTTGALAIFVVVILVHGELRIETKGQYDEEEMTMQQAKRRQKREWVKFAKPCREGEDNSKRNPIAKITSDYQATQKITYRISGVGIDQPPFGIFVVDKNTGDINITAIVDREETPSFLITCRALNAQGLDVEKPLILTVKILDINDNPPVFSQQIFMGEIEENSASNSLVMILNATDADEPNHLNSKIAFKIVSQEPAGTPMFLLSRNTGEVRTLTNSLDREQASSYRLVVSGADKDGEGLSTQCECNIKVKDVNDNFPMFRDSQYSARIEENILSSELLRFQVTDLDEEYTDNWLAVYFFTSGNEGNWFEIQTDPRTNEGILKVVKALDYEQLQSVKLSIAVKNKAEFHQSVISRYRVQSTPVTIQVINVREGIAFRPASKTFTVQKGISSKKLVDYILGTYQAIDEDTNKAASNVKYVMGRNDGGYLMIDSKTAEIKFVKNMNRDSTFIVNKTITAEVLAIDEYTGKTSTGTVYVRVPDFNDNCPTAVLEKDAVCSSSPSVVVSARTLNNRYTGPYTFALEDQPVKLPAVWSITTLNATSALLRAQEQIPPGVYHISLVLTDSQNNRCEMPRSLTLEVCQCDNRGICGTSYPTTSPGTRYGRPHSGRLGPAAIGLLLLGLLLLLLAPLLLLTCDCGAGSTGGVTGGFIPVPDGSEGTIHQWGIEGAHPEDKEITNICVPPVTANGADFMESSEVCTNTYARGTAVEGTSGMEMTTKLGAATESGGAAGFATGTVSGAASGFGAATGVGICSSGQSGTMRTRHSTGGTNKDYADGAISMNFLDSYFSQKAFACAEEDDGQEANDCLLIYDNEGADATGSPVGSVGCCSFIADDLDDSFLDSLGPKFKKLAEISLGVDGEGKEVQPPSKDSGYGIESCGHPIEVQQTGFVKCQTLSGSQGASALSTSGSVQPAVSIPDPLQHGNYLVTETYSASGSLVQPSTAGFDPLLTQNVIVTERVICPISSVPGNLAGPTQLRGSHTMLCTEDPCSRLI
HDAC3 inhib: inhibitors of human histone deacetylase 3 | O15379 | recombinant HDAC3, fluorogenic peptide/trypsin coupled, fluorescence | inhibition, % at 8.3 µM | 320,000 tested, 0.15% active | AID 2718; in the data active means inhibition above about 26%, passing the limit was not always enough; inconclusive means no clear call, values can overlap the other calls
LANA-H2A inh: blocks KSHV LANA binding to histone H2A/H2B | 320,000 tested, 0.6% active | AID 2629 | Q9QR71 | inhibition, % (concentration not given with the values) | cell-free LANA-H2A/H2B peptide, fluorescence polarization; in the data active means inhibition mostly above about 10%, no sharp cut-off; inactive means mostly below about 6.7%
Arr AP2 block: blocks beta-arrestin peptide binding to AP2 adaptin; FITC-arrestin peptide / GST-AP2 beads, flow cytometry; AP2 beta2 appendage carries R879A mutation; 340,000 tested, 0.31% active; AID 504490; inhibition, % at 10 µM;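 active means inhibition above a set limit, near 3 SD of compounds lacking own fluorescence, cut at about 54% in these data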;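 further: plate controls were DMSO wells for no effect and 5 µM unlabelled arrestin peptide for full effect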
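system = GST-tagged AP2 beta2-adaptin appendage (R879A) on 4 µm glutathione beads | reagent = FITC-labelled arrestin peptide probe, 50 nM final | schedule = compound with beads 12 min RT, then probe 1 h RT | signal = HyperCyt-sampled flow cytometry, FL1 channel, ex 488/em 535 nm | read-out = percent response from loss of bead-bound FITC fluorescence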
Starred values were filed as active, the others as inactive. A selection: hits, their analogues and other compounds. The true share with any hit is near 1.5%.

For NS(=O)(=O)c1cccc(NC(=O)COc2ncnc3c2cnn3-c2ccccc2)c1 the results were T cell HTS 111.0, Pemphigus Ab inh 100.1, HDAC3 inhib -3.2, LANA-H2A inh 130.7* and Arr AP2 block 38.8.
For CN(/N=C\c1ccc(O)c(O)c1)c1nc(-c2ccccc2)cc(-c2ccccc2)n1 the results were T cell HTS 240.4, Pemphigus Ab inh 54.1*, HDAC3 inhib -4.5 and LANA-H2A inh -8.0.
For Cc1ccc(-c2csc(N3CCN(S(=O)(=O)c4ccc5c(c4)NC(=O)CO5)CC3)n2)cc1 the results were T cell HTS 371.0, Pemphigus Ab inh 102.9, HDAC3 inhib 6.0, LANA-H2A inh 2.6 and Arr AP2 block 0.0.
Screening O=C(CCN1C(=O)/C(=C/c2cccs2)SC1=S)N1CCCCC1 returned T cell HTS 230.7, Pemphigus Ab inh 74.9, HDAC3 inhib -2.1, LANA-H2A inh 24.1* and Arr AP2 block 2.8.
For CCCCSc1nnc(-c2ccc(NC(=O)CCc3ccccc3)cc2)n1C the results were T cell HTS 360.9, Pemphigus Ab inh -28.0*, HDAC3 inhib 2.0, LANA-H2A inh 1.1 and Arr AP2 block 5.8.
Screening CN(CC(=O)Nc1c(Cl)cccc1Cl)C(=O)c1cccn1C returned T cell HTS 250.0, Pemphigus Ab inh 103.8, HDAC3 inhib 2.2, LANA-H2A inh 6.1 and Arr AP2 block 5.4.
`COc1ccc(C(=O)Oc2cc(N)n(S(=O)(=O)c3ccccc3)n2)cc1` gave T cell HTS 167.8, Pemphigus Ab inh 106.5, HDAC3 inhib inconclusive, LANA-H2A inh 1.2 and Arr AP2 block -5.5.
For COc1cc(OC)c(NC(=O)CN(C)S(=O)(=O)c2ccc(-c3ccc(=O)[nH]n3)s2)cc1Cl the results were T cell HTS 124.0, Pemphigus Ab inh 105.9, HDAC3 inhib 2.6, LANA-H2A inh 0.6 and Arr AP2 block 7.3.
`CC12CCC(=O)N1C(C(=O)NNC(=O)c1ccc(Cl)cc1)CS2` (stereo not drawn) gave T cell HTS 340.7, Pemphigus Ab inh 93.8, HDAC3 inhib 4.5, LANA-H2A inh 31.6* and Arr AP2 block 19.0.
CC(NC(=O)COC(=O)c1ccc([N+](=O)[O-])o1)c1ccccc1 (stereo not drawn) was read as T cell HTS 232.6, Pemphigus Ab inh 119.6, HDAC3 inhib 3.3, LANA-H2A inh -9.7 and Arr AP2 block 28.1.
For CC(=O)Nc1ccc(OCC(=O)c2ccc(C)cc2C)cc1 the results were T cell HTS 170.7, Pemphigus Ab inh 105.7, HDAC3 inhib 0.8, LANA-H2A inh 1.2 and Arr AP2 block 0.8.
For O=C(O)c1ccccc1-c1ccc(/C=c2\sc3nc4cc(Br)cnc4n3c2=O)o1 the results were T cell HTS 199.5, Pemphigus Ab inh 43.4*, HDAC3 inhib inconclusive, LANA-H2A inh -21.7 and Arr AP2 block 40.5.
COc1cc(NC(=O)SC2=NCCS2)cc(OC)c1 was read as Pemphigus Ab inh 94.2 and Arr AP2 block 10.9.
For CC/C=C/C(=O)N1CC2(CC(c3cccc(NC(=O)CCCCC)c3)=NO2)C[C@H]1C(N)=O (stereo partly drawn) the results were T cell HTS 195.9, Pemphigus Ab inh 84.7, HDAC3 inhib 4.3, LANA-H2A inh 1.4 and Arr AP2 block 0.5.
`CC1(C)CC(=O)C=C(C#CC2(O)CCCCC2)C1` gave Pemphigus Ab inh 103.8.
Cc1cc(C)n(C(C)CNS(=O)(=O)c2ccc(Cl)cc2)n1 (stereo not drawn) was read as T cell HTS 339.3, Pemphigus Ab inh 90.9, HDAC3 inhib 0.6, LANA-H2A inh -1.2 and Arr AP2 block -20.4.
For Nc1cccc(C(=O)c2ccccc2C(=O)O)c1 the results were Pemphigus Ab inh 77.8* and Arr AP2 block 32.5.
`CC(=O)NC(Cc1cccc(C)c1)C(=O)NC1CCN(S(=O)(=O)c2ccccc2)CC1` (stereo not drawn) gave T cell HTS 384.7, Pemphigus Ab inh 97.2, HDAC3 inhib -1.4, LANA-H2A inh 12.8* and Arr AP2 block -4.8.
`Cc1cc(-c2nn(-c3ccccc3F)cc2CN2CCN(c3ccncc3)CC2)c(C)s1` gave T cell HTS 186.8, Pemphigus Ab inh 106.0, HDAC3 inhib 7.7, LANA-H2A inh -6.1 and Arr AP2 block 11.1.
For Cc1ccc(C)c(S(=O)(=O)Nc2ccc3oc(C)c(C(=O)O)c3c2)c1 the results were T cell HTS 389.7, Pemphigus Ab inh 85.0*, HDAC3 inhib -2.5, LANA-H2A inh -5.5 and Arr AP2 block -9.1.
Screening COc1ccc(S(=O)(=O)n2nc(OC(=O)c3cccs3)cc2NC(=O)c2cccs2)cc1 returned T cell HTS 301.2, Pemphigus Ab inh 101.8, HDAC3 inhib 46.3*, LANA-H2A inh -3.0 and Arr AP2 block -2.1.
For CCOc1ccc2nc(N/C(N)=N/C(=S)Nc3ccc(C)c(C)c3)nc(C)c2c1 the results were T cell HTS inactive, Pemphigus Ab inh 91.2, HDAC3 inhib 8.6, LANA-H2A inh -0.6 and Arr AP2 block 6.7.
For CCN(CCn1cccn1)Cc1nc(-c2ccccc2)no1 the results were T cell HTS 0.0, Pemphigus Ab inh 102.4, HDAC3 inhib -6.8, LANA-H2A inh -4.6 and Arr AP2 block 24.4.
For O=C(CN1C(=O)NC2(CCCCCC2)C1=O)NCCc1ccccc1 the results were T cell HTS 319.7, Pemphigus Ab inh 101.8, HDAC3 inhib 1.8, LANA-H2A inh 186.5* and Arr AP2 block -9.8.
For COc1cccc(NC(=O)CCS(=O)(=O)c2ccc(Br)cc2)c1 the results were T cell HTS 76.9, Pemphigus Ab inh 107.3, HDAC3 inhib -2.6, LANA-H2A inh -0.8 and Arr AP2 block -10.1.
Screening COc1ccc(-c2cc(C(=O)N3CCN(c4ccccc4OC)CC3)no2)cc1 returned T cell HTS 315.0, Pemphigus Ab inh 110.9, HDAC3 inhib 1.0, LANA-H2A inh 19.8* and Arr AP2 block -8.7.
Screening Nc1cc(OC(=O)c2cccs2)nn1S(=O)(=O)c1ccccc1 returned T cell HTS 392.7, Pemphigus Ab inh 111.7, HDAC3 inhib 95.8*, LANA-H2A inh 0.3 and Arr AP2 block -0.9.
Screening CSc1ccccc1C(=O)Nc1cc(C)cc(C)c1 returned T cell HTS 166.4, Pemphigus Ab inh 102.7, HDAC3 inhib -1.1, LANA-H2A inh 2.0 and Arr AP2 block -6.2.
`Cc1ccc(S(=O)(=O)N(C)C)cc1NC(=O)C1CCCCC1` gave T cell HTS 634.2, Pemphigus Ab inh 63.0*, HDAC3 inhib 0.5, LANA-H2A inh 3.6 and Arr AP2 block 17.8.
Screening CSc1nc2cc(Oc3cccc(Cl)c3Cl)c(Cl)cc2[nH]1 returned T cell HTS 506.7, Pemphigus Ab inh 101.0, HDAC3 inhib 29.0*, LANA-H2A inh 3.1 and Arr AP2 block 2.1.
Screening O=C(NC1CCCCCCC1)C1CCN(c2nc3ccccc3o2)CC1 returned T cell HTS 606.8, Pemphigus Ab inh 95.6, HDAC3 inhib -7.2, LANA-H2A inh 0.9 and Arr AP2 block 20.6.
